Assay results gathered from unrelated publications.
Compare with care: the assays were run in different laboratories.
Target: Serine/threonine-protein kinase TAO1 (TAOK1, Homo sapiens, UniProt Q7L7X3)
One construct used (Q7L7X3 1-1001): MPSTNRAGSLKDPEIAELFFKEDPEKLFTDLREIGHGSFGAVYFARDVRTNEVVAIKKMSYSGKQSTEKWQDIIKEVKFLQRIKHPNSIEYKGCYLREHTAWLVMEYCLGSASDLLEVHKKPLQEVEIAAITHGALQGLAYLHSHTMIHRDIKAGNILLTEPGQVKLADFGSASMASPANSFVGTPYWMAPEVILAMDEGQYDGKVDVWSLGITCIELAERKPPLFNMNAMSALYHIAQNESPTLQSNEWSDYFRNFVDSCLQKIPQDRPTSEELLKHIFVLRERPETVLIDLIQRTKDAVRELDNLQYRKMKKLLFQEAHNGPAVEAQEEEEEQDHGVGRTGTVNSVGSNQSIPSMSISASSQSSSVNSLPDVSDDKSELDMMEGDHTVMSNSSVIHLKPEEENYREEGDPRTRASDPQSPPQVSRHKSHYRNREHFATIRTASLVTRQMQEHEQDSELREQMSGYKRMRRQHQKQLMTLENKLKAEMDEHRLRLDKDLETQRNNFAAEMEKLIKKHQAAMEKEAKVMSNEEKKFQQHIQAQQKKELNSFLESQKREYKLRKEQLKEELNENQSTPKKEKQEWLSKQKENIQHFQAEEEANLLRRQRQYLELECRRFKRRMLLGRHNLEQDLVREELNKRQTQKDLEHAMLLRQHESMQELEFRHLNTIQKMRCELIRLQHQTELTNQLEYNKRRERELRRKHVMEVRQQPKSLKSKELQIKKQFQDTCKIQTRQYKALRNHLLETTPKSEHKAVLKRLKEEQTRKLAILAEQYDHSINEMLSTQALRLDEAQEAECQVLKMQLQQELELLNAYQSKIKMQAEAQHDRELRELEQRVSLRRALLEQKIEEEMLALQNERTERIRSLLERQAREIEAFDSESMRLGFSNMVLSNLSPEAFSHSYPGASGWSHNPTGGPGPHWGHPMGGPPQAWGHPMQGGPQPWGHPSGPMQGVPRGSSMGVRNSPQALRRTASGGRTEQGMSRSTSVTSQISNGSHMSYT

Compound	effect on	technique	concentration	remaining binding [%]
O=C(NCC1CCOCC1)c1n[nH]cc1NC(=O)c1c(F)cccc1F	binding	competition with immobilised ligand	1 µM	83
C[C@@H](c1ccc(-n2cnc3c(N)ncnc32)cc1)N1CCc2nn(C)c(Cc3ccccc3)c2C1=O	binding	competition with immobilised ligand	0.1 µM	90
CN([C@@H]1CCc2c(CC(=O)O)c3ccccc3n2C1)S(=O)(=O)c1ccc(F)cc1	cell-free assay	competition with immobilised ligand	1 µM	93
O=C(c1ccc(Nc2ncc(Cl)c(-c3cc4ccccc4s3)n2)cc1)N1CCC(N2CCCC2)CC1	binding	competition with immobilised ligand	1 µM	50
CC1CCCN1c1nccc(-c2cnn3ncccc23)n1 (stereo not shown)	binding	–	1 µM	100
Nc1ncc2c(n1)-c1c([nH]c3ccc(C#CC4CC4)cc13)CCCC2	binding	competition with immobilised ligand	1 µM	97
CN(c1nccc(-c2cnn3ncccc23)n1)C1CC1	binding	–	1 µM	100
COc1cccc(CNC(=O)c2nc3scc(COCc4ccc(C(=O)O)cc4)c3c(=O)[nH]2)c1	cell-free assay	competition with immobilised ligand	1 µM	69.5
N[C@@H]1CCN(c2nccc(-c3cnn4ncccc34)n2)C1	binding	–	1 µM	100
O=C(NCc1ncc(C(F)(F)F)cc1Cl)c1ccc2c(c1)C1(CCS(=O)(=O)CC1)[C@@H](C1CC1)N2S(=O)(=O)c1ccc(F)cc1	cell-free assay	competition with immobilised ligand	1 µM	91
Cc1cnc(Nc2ccc(C(=O)N3CCC(N4CCCC4)CC3)cc2)nc1-c1cc2ccccc2s1	binding	competition with immobilised ligand	1 µM	64
FC(F)(F)Oc1cccc(-c2cnc3ccc(-c4ccncc4)nn23)c1	binding	competition with immobilised ligand	5 µM	40
O=C1CCc2cc(Nc3cc(OC4CCOCC4)c([N+](=O)[O-])cc3Cl)ccc2N1	cell-free assay	competition with immobilised ligand	1 µM	81
O=C(c1ccc(Nc2ncc(Cl)c(-c3ccc(Cl)s3)n2)cc1)N1CCC(N2CCCC2)CC1	binding	competition with immobilised ligand	1 µM	47
c1cncc(-c2cccc(Nc3nccc(NC4CCCCC4)n3)c2)c1	binding	competition with immobilised ligand	10 µM	97
CN(C)c1nccc(-c2cnc3ncccn23)n1	binding	–	1 µM	59
O=C(O)[C@@H]1[C@@H](Cn2nnc3ccccc3c2=O)CC[C@H]1C(=O)c1ccc(OCCC2CCOCC2)cc1	cell-free assay	competition with immobilised ligand	1 µM	100
CN(CCCC(F)(F)F)c1nccc(-c2cnn3ncccc23)n1	binding	–	1 µM	100
CNCc1ccccc1-c1csc([C@H](C)Nc2nc(C)nc3cc(OC)c(OC)cc23)c1	cell-free assay	competition with immobilised ligand	1 µM	100
C[C@H]1CCN(c2nccc(-c3cnn4ncccc34)n2)C1	binding	–	1 µM	78
CN(C(=O)c1ccccc1)c1cc(N(C)c2ccc3c(c2)CCc2ccc(C(=O)NCCN4CCOCC4)cc2C3=O)ccc1F	cell-free assay	competition with immobilised ligand	1 µM	81
CNC(=O)[C@@H]1CC[C@@H](n2c(-c3ccc4cnccc4c3)nc3ccc(C(=O)NCc4cccc(C(N)=O)c4)cc32)C1	binding	competition with immobilised ligand	1 µM	100
